Measurements: ChEMBL document CHEMBL3351385, “Synthesis and preliminary mechanistic evaluation of 5-(p-tolyl)-1-(quinolin-2-yl)pyrazole-3-carboxylic acid amides with potent antiproliferative activity on human cancer cell lines” (Eur J Med Chem, 2014)

What was measured:
[1] = Induction of cell cycle arrest in human HuH7 cells assessed as accumulation at G2/M phase at cytotoxic IC50 level after 48 hrs by propidium iodide staining based FACS method; assay type: functional, Huh-7
Summary of the method: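 Huh7 cells were seeded at 150,000–300,000 per 100-mm dish and left 24 h. […] Cells were stained with a propidium iodide-containing cell cycle reagent, and subG1, G0/G1, S and G2/M fractions were scored by flow cytometry.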

[2] = molecular target: Dual specificity mitogen-activated protein kinase kinase 2 (Homo sapiens) (UniProt P36507); assay: Inhibition of MKK2 (unknown origin) assessed as remaining enzyme activity at 10 uM by radioactive [33P]-ATP filter binding assay
[3] = molecular target: Mitogen-activated protein kinase 3 (Homo sapiens) (UniProt P27361); assay: Inhibition of ERK1 (unknown origin) assessed as remaining enzyme activity at 10 uM by radioactive [33P]-ATP filter binding assay
Summary of the method: (§1)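 A single 10 µM concentration was tested across a 140-kinase panel. Activity was measured by a radioactive 33P-ATP filter-binding assay run at the International Center for Kinase Profiling, University of Dundee.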

[4] = molecular target: Mitogen-activated protein kinase 8 (Homo sapiens) (UniProt P45983); assay: Inhibition of JNK1 (unknown origin) assessed as remaining enzyme activity at 10 uM by radioactive [33P]-ATP filter binding assay
[5] = molecular target: Mitogen-activated protein kinase 11 (Homo sapiens) (UniProt Q15759); assay: Inhibition of p38beta (unknown origin) assessed as remaining enzyme activity at 10 uM by radioactive [33P]-ATP filter binding assay
Sequence of Mitogen-activated protein kinase 11 (Homo sapiens) (Q15759 whole entry): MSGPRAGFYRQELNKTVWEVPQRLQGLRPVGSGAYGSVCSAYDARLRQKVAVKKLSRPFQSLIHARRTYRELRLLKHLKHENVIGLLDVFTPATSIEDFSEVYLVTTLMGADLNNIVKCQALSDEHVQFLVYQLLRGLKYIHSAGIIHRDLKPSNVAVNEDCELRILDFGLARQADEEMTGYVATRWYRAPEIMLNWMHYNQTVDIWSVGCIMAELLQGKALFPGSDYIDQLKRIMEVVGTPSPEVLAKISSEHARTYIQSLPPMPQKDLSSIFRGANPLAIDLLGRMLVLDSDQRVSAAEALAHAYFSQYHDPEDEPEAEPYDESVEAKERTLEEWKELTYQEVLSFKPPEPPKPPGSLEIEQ

[6] = molecular target: Mitogen-activated protein kinase 13 (Homo sapiens) (UniProt O15264); assay: Inhibition of p38delta (unknown origin) assessed as remaining enzyme activity at 10 uM by radioactive [33P]-ATP filter binding assay
Sequence of Mitogen-activated protein kinase 13 (Homo sapiens) (O15264 whole entry): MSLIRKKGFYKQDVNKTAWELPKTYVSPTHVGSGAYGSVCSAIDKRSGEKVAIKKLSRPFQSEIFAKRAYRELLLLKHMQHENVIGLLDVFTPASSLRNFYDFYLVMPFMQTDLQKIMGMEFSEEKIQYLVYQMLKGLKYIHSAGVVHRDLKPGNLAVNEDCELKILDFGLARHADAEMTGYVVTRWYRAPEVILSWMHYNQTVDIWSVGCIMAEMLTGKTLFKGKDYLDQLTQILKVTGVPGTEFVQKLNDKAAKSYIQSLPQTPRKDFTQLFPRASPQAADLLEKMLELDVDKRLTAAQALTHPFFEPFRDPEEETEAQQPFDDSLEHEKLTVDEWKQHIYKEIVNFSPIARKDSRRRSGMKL

[7] = molecular target: Ribosomal protein S6 kinase beta-1 (Homo sapiens) (UniProt P23443); assay: Inhibition of S6K1 (unknown origin) assessed as remaining enzyme activity at 10 uM by radioactive [33P]-ATP filter binding assay
[8] = molecular target: Rho-associated protein kinase 2 (Homo sapiens) (UniProt O75116); assay: Inhibition of ROCK2 (unknown origin) assessed as remaining enzyme activity at 10 uM by radioactive [33P]-ATP filter binding assay
Sequence of Rho-associated protein kinase 2 (Homo sapiens) (O75116 whole entry, looked up): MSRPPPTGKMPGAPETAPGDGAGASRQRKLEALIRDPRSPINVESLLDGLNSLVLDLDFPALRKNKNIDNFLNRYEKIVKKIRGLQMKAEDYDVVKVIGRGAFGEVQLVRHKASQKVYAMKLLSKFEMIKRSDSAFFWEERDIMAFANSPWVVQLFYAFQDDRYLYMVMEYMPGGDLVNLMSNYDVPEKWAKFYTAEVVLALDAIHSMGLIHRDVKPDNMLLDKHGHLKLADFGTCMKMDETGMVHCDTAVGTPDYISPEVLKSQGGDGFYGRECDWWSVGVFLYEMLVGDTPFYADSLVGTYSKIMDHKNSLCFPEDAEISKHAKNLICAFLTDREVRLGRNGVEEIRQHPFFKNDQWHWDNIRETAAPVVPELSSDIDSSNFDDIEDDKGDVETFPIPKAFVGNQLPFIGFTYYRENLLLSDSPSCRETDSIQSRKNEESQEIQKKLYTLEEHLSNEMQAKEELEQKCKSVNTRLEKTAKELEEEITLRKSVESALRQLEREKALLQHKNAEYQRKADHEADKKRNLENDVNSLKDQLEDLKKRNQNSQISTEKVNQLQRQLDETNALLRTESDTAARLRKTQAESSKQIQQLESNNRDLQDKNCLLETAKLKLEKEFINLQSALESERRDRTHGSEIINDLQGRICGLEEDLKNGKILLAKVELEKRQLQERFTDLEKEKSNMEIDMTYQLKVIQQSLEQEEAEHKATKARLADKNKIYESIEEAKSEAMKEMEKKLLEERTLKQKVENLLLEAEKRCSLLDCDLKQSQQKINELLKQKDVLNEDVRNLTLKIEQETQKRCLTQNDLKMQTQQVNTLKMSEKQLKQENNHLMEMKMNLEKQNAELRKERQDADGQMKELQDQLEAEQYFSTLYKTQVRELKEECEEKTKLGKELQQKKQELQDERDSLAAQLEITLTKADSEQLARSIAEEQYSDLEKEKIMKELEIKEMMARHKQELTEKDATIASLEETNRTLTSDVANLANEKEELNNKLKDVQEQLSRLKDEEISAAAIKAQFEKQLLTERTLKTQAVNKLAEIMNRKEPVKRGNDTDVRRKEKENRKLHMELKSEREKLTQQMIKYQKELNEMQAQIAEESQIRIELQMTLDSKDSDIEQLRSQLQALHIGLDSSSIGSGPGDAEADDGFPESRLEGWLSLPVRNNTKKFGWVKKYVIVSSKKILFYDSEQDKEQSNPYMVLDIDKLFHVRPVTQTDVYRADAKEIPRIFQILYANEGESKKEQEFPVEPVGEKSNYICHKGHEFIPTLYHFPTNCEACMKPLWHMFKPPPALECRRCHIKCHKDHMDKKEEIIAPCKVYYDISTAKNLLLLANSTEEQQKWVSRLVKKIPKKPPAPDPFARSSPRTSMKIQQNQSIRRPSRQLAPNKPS

[9] = molecular target: MAP kinase-interacting serine/threonine-protein kinase 1 (Homo sapiens) (UniProt Q9BUB5); assay: Inhibition of MNK1 (unknown origin) assessed as remaining enzyme activity at 10 uM by radioactive [33P]-ATP filter binding assay
Sequence of MAP kinase-interacting serine/threonine-protein kinase 1 (Homo sapiens) (Q9BUB5 whole entry, looked up): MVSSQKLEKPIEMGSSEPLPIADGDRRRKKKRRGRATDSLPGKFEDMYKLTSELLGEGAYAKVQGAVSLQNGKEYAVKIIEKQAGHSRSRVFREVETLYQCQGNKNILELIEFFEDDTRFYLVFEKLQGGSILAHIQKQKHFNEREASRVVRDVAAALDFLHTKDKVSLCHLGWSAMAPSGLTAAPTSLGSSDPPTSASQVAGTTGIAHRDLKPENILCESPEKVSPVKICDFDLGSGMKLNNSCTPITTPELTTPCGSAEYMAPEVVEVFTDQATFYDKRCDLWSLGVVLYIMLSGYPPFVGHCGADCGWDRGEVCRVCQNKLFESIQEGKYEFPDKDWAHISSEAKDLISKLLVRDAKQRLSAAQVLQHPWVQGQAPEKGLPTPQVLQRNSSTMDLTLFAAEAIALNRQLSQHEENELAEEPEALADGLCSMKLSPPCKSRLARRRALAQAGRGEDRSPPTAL

[10] = molecular target: MAP kinase-activated protein kinase 3 (Homo sapiens) (UniProt Q16644); assay: Inhibition of MAPKAPK3 (unknown origin) assessed as remaining enzyme activity at 10 uM by radioactive [33P]-ATP filter binding assay
[11] = molecular target: MAP kinase-activated protein kinase 5 (Homo sapiens) (UniProt Q8IW41); assay: Inhibition of PRAK (unknown origin) assessed as remaining enzyme activity at 10 uM by radioactive [33P]-ATP filter binding assay
[12] = molecular target: Ephrin type-A receptor 2 (Homo sapiens) (UniProt P29317); assay: Inhibition of EPHA2 (unknown origin) assessed as remaining enzyme activity at 10 uM by radioactive [33P]-ATP filter binding assay; summary of the method: as §1
Sequence of Ephrin type-A receptor 2 (Homo sapiens) (P29317 whole entry, the tested form may be a part): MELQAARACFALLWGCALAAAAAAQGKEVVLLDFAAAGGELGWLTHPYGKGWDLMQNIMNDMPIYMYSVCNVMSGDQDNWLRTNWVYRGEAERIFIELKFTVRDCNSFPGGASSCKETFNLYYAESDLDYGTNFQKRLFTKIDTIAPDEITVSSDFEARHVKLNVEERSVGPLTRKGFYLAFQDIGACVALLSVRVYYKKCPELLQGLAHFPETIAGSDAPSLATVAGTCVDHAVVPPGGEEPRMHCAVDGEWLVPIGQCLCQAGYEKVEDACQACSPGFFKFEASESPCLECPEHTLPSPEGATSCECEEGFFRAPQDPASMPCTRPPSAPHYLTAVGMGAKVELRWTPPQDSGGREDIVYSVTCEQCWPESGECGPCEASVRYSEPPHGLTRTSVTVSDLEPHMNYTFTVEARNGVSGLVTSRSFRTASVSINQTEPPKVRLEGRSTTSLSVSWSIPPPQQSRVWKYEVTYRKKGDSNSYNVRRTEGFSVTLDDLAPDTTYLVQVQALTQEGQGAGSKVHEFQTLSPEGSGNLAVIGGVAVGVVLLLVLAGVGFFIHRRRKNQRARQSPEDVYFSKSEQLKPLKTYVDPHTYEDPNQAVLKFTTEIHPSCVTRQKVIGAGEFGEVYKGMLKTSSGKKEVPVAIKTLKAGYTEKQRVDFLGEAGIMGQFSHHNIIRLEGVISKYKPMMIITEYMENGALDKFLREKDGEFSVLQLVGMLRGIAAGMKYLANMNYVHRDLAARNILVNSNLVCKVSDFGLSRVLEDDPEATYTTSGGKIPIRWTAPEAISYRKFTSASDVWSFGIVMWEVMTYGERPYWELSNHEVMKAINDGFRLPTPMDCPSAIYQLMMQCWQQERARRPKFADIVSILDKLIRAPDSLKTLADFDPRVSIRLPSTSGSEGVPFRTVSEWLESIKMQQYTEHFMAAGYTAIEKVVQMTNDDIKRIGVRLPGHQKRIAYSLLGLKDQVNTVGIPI

[13] = molecular target: Discoidin domain-containing receptor 2 (Homo sapiens) (UniProt Q16832); assay: Inhibition of DDR2 (unknown origin) assessed as remaining enzyme activity at 10 uM by radioactive [33P]-ATP filter binding assay; summary of the method: as §1
[14] = molecular target: Serine/threonine-protein kinase PINK1, mitochondrial (Homo sapiens) (UniProt Q9BXM7); assay: Inhibition of PINK (unknown origin) assessed as remaining enzyme activity at 10 uM by radioactive [33P]-ATP filter binding assay
[15] = molecular target: Serine/threonine-protein kinase BRSK2 (Homo sapiens) (UniProt Q8IWQ3); assay: Inhibition of BRSK2 (unknown origin) assessed as remaining enzyme activity at 10 uM by radioactive [33P]-ATP filter binding assay; summary of the method: as §1
[16] = molecular target: NUAK family SNF1-like kinase 1 (Homo sapiens) (UniProt O60285); assay: Inhibition of NUAK1 (unknown origin) assessed as remaining enzyme activity at 10 uM by radioactive [33P]-ATP filter binding assay
[17] = molecular target: Testis-specific serine/threonine-protein kinase 1 (Homo sapiens) (UniProt Q9BXA7); assay: Inhibition of TSSK1 (unknown origin) assessed as remaining enzyme activity at 10 uM by radioactive [33P]-ATP filter binding assay
[18] = molecular target: Casein kinase I isoform gamma-2 (Homo sapiens) (UniProt P78368); assay: Inhibition of CK1gamma2 (unknown origin) assessed as remaining enzyme activity at 10 uM by radioactive [33P]-ATP filter binding assay; summary of the method: as §1
[19] = molecular target: Casein kinase II (Homo sapiens) (UniProt P67870+P68400+P19784); assay: Inhibition of CK2 (unknown origin) assessed as remaining enzyme activity at 10 uM by radioactive [33P]-ATP filter binding assay; assay type: protein-complex assay; summary of the method: as §1
[20] = molecular target: Dual specificity tyrosine-phosphorylation-regulated kinase 1A (Homo sapiens) (UniProt Q13627); assay: Inhibition of DYRK1A (unknown origin) assessed as remaining enzyme activity at 10 uM by radioactive [33P]-ATP filter binding assay; summary of the method: as §1
[21] = molecular target: Dual specificity tyrosine-phosphorylation-regulated kinase 2 (Homo sapiens) (UniProt Q92630); assay: Inhibition of DYRK2 (unknown origin) assessed as remaining enzyme activity at 10 uM by radioactive [33P]-ATP filter binding assay; summary of the method: as §1
[22] = molecular target: Dual specificity protein kinase CLK2 (Homo sapiens) (UniProt P49760); assay: Inhibition of CLK2 (unknown origin) assessed as remaining enzyme activity at 10 uM by radioactive [33P]-ATP filter binding assay; summary of the method: as §1
Sequence of Dual specificity protein kinase CLK2 (Homo sapiens) (P49760 whole entry, looked up): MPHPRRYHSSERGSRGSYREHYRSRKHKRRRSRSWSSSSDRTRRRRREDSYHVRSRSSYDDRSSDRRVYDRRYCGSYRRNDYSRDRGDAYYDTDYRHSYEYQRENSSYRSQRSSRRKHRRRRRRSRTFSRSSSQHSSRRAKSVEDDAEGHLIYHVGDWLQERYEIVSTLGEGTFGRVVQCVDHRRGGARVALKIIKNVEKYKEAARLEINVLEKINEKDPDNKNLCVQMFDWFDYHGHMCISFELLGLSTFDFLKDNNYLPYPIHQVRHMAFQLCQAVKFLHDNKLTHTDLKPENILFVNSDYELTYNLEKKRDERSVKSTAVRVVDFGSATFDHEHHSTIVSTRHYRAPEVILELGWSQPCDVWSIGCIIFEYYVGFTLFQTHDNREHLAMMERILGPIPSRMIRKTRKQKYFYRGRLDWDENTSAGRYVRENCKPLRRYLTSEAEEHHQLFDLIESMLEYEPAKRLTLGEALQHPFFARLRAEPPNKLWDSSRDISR

[23] = molecular target: Serine/threonine-protein kinase PAK 5 (Homo sapiens) (UniProt Q9P286); assay: Inhibition of PAK5 (unknown origin) assessed as remaining enzyme activity at 10 uM by radioactive [33P]-ATP filter binding assay
[24] = molecular target: Serine/threonine-protein kinase 3 (Homo sapiens) (UniProt Q13188); assay: Inhibition of MST2 (unknown origin) assessed as remaining enzyme activity at 10 uM by radioactive [33P]-ATP filter binding assay
Sequence of Serine/threonine-protein kinase 3 (Homo sapiens) (Q13188 whole entry): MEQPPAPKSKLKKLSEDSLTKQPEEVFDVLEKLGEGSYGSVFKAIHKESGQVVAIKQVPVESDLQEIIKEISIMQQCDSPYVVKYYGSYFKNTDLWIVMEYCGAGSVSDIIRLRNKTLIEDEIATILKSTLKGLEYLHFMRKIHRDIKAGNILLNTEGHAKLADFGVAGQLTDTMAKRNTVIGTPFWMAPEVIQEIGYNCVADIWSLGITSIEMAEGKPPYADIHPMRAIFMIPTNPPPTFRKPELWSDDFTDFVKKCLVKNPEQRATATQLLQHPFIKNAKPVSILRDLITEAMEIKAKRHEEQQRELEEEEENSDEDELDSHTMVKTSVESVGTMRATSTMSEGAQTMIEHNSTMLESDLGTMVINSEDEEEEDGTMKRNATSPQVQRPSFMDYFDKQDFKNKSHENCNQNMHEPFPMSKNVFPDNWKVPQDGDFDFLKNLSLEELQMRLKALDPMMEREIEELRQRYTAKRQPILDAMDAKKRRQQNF

[25] = molecular target: Mitogen-activated protein kinase kinase kinase kinase 5 (Homo sapiens) (UniProt Q9Y4K4); assay: Inhibition of MAP4K5 (unknown origin) assessed as remaining enzyme activity at 10 uM by radioactive [33P]-ATP filter binding assay
[26] = molecular target: Serine/threonine-protein kinase 16 (Homo sapiens) (UniProt O75716); assay: Inhibition of MPSK1 (unknown origin) assessed as remaining enzyme activity at 10 uM by radioactive [33P]-ATP filter binding assay
Sequence of Serine/threonine-protein kinase 16 (Homo sapiens) (O75716 whole entry): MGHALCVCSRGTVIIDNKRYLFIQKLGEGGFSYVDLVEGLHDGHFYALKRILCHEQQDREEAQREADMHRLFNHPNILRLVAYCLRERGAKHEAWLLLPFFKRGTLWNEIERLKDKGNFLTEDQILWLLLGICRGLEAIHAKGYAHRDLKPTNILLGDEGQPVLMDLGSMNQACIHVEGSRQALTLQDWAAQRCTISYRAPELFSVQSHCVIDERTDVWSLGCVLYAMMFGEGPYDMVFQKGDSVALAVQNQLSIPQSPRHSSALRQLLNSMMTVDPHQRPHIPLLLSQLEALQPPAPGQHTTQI

[27] = molecular target: TGF-beta receptor type-1 (Homo sapiens) (UniProt P36897); assay: Inhibition of TGFBR1 (unknown origin) assessed as remaining enzyme activity at 10 uM by radioactive [33P]-ATP filter binding assay
[28] = molecular target: Mitogen-activated protein kinase kinase kinase 7, TAK1 (Homo sapiens) (UniProt O43318); assay: Inhibition of TAK1 (unknown origin) assessed as remaining enzyme activity at 10 uM by radioactive [33P]-ATP filter binding assay

Cc1ccc(-c2cc(C(=O)Nc3ccnc(Cl)c3)nn2-c2ccc3ccccc3n2)cc1
Activity [1]: 27.8%
Activity [2]: 94%
Activity [3]: 103%
Activity [4]: 103%
Activity [5]: 107%
Activity [6]: 87%
Activity [7]: 88%
Activity [8]: 85%
Activity [9]: 104%
Activity [10]: 94%
Activity [11]: 88%
Activity [12]: 111%
Activity [13]: 113%
Activity [14]: 114%
Activity [15]: 102%
Activity [16]: 100%
Activity [17]: 90%
Activity [18]: 99%
Activity [19]: 85%
Activity [20]: 68%
Activity [21]: 96%
Activity [22]: 83%
Activity [23]: 97%
Activity [24]: 104%
Activity [25]: 87%
Activity [26]: 113%
Activity [27]: 108%
Activity [28]: 91%
